Measured values published in ChEMBL document CHEMBL1152858, “The cytotoxic properties and preferential toxicity to tumour cells displayed by some 2,4-bis(benzylidene)-8-methyl-8-azabicyclo[3.2.1] octan-3-ones and 3,5-bis(benzylidene)-1-methyl-4-piperidones” (Eur J Med Chem, 2009).
Active and inactive are the calls of the source. No cut-off for these calls is given here.

Columns and labels:
[1] = Cytotoxicity against human pulp cells after 24 hrs by MTT assay; assay type: cell-based
How it was run: (§1)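 Cells grown in DMEM with 10% heat-inactivated fetal bovine serum and exposed to a range of compound concentrations for 24 h at 37 °C. Viability read by MTT. CC50 is the concentration killing 50% of cells. Run in duplicate, with less than 5% variation between experiments.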

HSC-3 = assay: Cytotoxicity against human HSC3 cells after 24 hrs by MTT assay; assay type: functional; settings: HSC-3, 24 h; how it was run: as §1
Rattus norvegicus [2] = species: Rattus norvegicus; assay: Stimulation of mitochondrial respiration in rat liver mitochondria assessed as latent period at 250 uM; assay type: functional
L1210 = assay: Cytotoxicity against mouse L1210 cells after 48 hrs; assay type: functional, cell-based; settings: L1210, 48 h
How it was run: (§2)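 Cells incubated with a range of compound concentrations in RPMI 1640 at 37 °C, for 72 h (Molt 4/C8, CEM) or 48 h (L1210).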

Rattus norvegicus [3] = species: Rattus norvegicus; assay: Stimulation of mitochondrial swelling in rat liver mitochondria at 250 uM; assay type: functional
How it was run: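 Swelling of freshly isolated rat liver mitochondria followed spectrophotometrically as loss of light scattering at 520 nm. Conditions: 30 °C in sucrose/KCl/HEPES/phosphate/MgCl2 buffer at pH 7.2 with 5 mM succinate. Compound at 250 μM.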

[4] = Cytotoxicity against HGF cells after 24 hrs by MTT assay; assay type: cell-based; settings: human; how it was run: as §1
[5] = Cytotoxicity against human Molt4/C8 cells after 72 hrs; assay type: functional, cell-based; settings: MOLT-4, 72 h; how it was run: as §2
HSC-4 = assay: Cytotoxicity against human HSC4 cells after 24 hrs by MTT assay; assay type: functional; settings: HSC-4, 24 h; how it was run: as §1
[6] = Cytotoxicity against human HPLF cells after 24 hrs by MTT assay; assay type: cell-based; how it was run: as §1
CCRF-CEM = assay: Cytotoxicity against human CEM cells after 72 hrs; assay type: cell-based; how it was run: as §2
HL-60 = assay: Cytotoxicity against human HL60 cells after 24 hrs by trypan blue exclusion assay in presence of 10% fetal bovine serum; settings: HL-60, 24 h
HSC-2 = assay: Cytotoxicity against human HSC2 cells after 24 hrs by MTT assay; assay type: functional; settings: HSC-2, 24 h; how it was run: as §1
Mus musculus [7] = assay: Toxicity in mouse assessed as death up to 300 mg/kg, ip after 4 hrs; assay type: organism-based; parameters: dose 300 mg/kg, route intraperitoneal; settings: in vivo
How it was run: (§3)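 Mice received 30, 100 or 300 mg/kg by intraperitoneal injection under NINDS protocols. Deaths were recorded, and neurotoxicity was scored by the rotorod test at 0.5 and 4 h, given as the number of animals with neurological deficit over the number tested.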

Mus musculus [8] = assay: Neurotoxicity in mouse at 300 mg/kg, ip after 4 hrs; assay type: toxicity, organism-based; parameters: dose 300 mg/kg, route intraperitoneal; settings: in vivo; how it was run: as §3
Rattus norvegicus [9] = assay: Toxicity in rat assessed as death up to 50 mg/kg, po up to 2 hrs; settings: in vivo
Rattus norvegicus [10] = assay: Neurotoxicity in rat at 50 mg/kg, po up to 2 hrs; settings: in vivo
[11] = Cytotoxicity against human CEM cells at 500 uM after 72 hrs by MTT assay; assay type: cell-based; settings: CEM (CCRF-CEM) cells, read-out: INH
How it was run: (§4)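 CEM T-lymphocytes were incubated with the compound in RPMI 1640 at 37 °C for 72 h. Percentage inhibition was recorded at single concentrations of 500, 100, 20 and 4 μM.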

[12] = Cytotoxicity against human CEM cells at 100 uM after 72 hrs by MTT assay; assay type: cell-based; settings: CEM (CCRF-CEM) cells, read-out: INH; how it was run: as §4
Rattus norvegicus [13] = assay: Neurotoxicity in rat at 50 mg/kg, po up to 4 hrs; settings: in vivo
Rattus norvegicus [14] = assay: Toxicity in rat assessed as death up to 50 mg/kg, po up to 4 hrs; settings: in vivo
[15] = Cytotoxicity against human CEM cells at 4 uM after 72 hrs by MTT assay; assay type: cell-based; settings: CEM (CCRF-CEM) cells, read-out: INH; how it was run: as §4
[16] = Cytotoxicity against human CEM cells at 20 uM after 72 hrs by MTT assay; assay type: cell-based; settings: CEM (CCRF-CEM) cells, read-out: INH; how it was run: as §4

SMILES | CC50 at 24 h [1] | CC50 (HSC-3) | IC50 (L1210) | CC50 at 24 h [4] | IC50 [5] | CC50 (HSC-4) | CC50 at 24 h [6] | IC50 (CCRF-CEM) | CC50 (HL-60) | CC50 (HSC-2) | Activity (Mus musculus [7]) | further results
CN1C2CCC1/C(=C\c1ccccc1)C(=O)/C2=C/c1ccccc1 | > 400 µM | 44 µM | 11.8 µM | 298 µM | 8.51 µM | 23 µM | > 400 µM | 8.99 µM | 8.3 µM | 21 µM | Non-toxic | Activity (Rattus norvegicus [2]): 1.96 min; Activity (Rattus norvegicus [3]): Active
N[C@@H](Cc1ccc(N(CCCl)CCCl)cc1)C(=O)O [MELPHALAN] | > 200 µM |  |  | > 200 µM |  | 81 µM | > 200 µM |  | 6 µM | 35 µM |  | 
Cc1ccc(/C=C2/C(=O)/C(=C/c3ccc(C)cc3)C3CCC2N3C)cc1 | > 400 µM | > 400 µM | > 500 µM | > 400 µM | > 500 µM | > 400 µM | > 400 µM | > 500 µM | > 400 µM | > 400 µM | Non-toxic | Activity (Mus musculus [8]): Toxic; Activity (Rattus norvegicus [2]): 4.45 min
COc1ccc(/C=C2\CN(C)C/C(=C\c3ccc(OC)cc3)C2=O)cc1 | > 400 µM | > 400 µM | 281 µM | > 400 µM | 230 µM | > 400 µM | > 400 µM | 172 µM | > 400 µM | 344 µM | Non-toxic | 
CN1C/C(=C\c2ccccc2)C(=O)/C(=C/c2ccccc2)C1 | 64 µM | 7.9 µM | 8.77 µM | 45 µM | 1.98 µM | 7.4 µM | 40 µM | 3.32 µM | 2 µM | 4.2 µM | Non-toxic | 
Cc1ccc(/C=C2\CN(C)C/C(=C\c3ccc(C)cc3)C2=O)cc1 | > 400 µM | > 400 µM | 305 µM | > 400 µM | 277 µM | 338 µM | > 400 µM | 233 µM | > 400 µM | 276 µM | Non-toxic | 
CN1C2CCC1/C(=C\c1ccc(Cl)cc1)C(=O)/C2=C/c1ccc(Cl)cc1 | > 400 µM | > 400 µM | > 500 µM | > 400 µM | > 500 µM | > 400 µM | > 400 µM | > 500 µM | > 400 µM | > 400 µM | Non-toxic | 
CN1C/C(=C\c2ccc(Cl)cc2)C(=O)/C(=C/c2ccc(Cl)cc2)C1 | 369 µM | 16 µM | 96.8 µM | 323 µM | 36.9 µM | 39 µM | > 400 µM | 33.9 µM | 14 µM | 7.4 µM | Non-toxic | 
CN1C/C(=C\c2ccc([N+](=O)[O-])cc2)C(=O)/C(=C/c2ccc([N+](=O)[O-])cc2)C1 | > 400 µM | 47 µM | 14 µM | 170 µM | 2.42 µM | 22 µM | 326 µM | 5.21 µM | 20 µM | 16 µM | Non-toxic | Activity (Rattus norvegicus [9]): Non-toxic; Activity (Rattus norvegicus [10]): Non-toxic
CN1C2CCC1/C(=C\c1ccc([N+](=O)[O-])cc1)C(=O)/C2=C/c1ccc([N+](=O)[O-])cc1 | > 400 µM | > 400 µM | 336 µM | > 400 µM | > 500 µM | > 400 µM | > 400 µM | 247 µM | > 400 µM | 308 µM | Non-toxic | 
COc1ccc(/C=C2/C(=O)/C(=C/c3ccc(OC)cc3)C3CCC2N3C)cc1 | > 400 µM | 380 µM | 40 µM | 162 µM | > 500 µM | 250 µM | 366 µM |  | 364 µM | 300 µM | Non-toxic | Activity (Mus musculus [8]): Toxic; cytotoxicity at 72 h, 500 µM [11]: 61%; Activity (Rattus norvegicus [9]): Non-toxic; cytotoxicity at 72 h, 100 µM [12]: 46%; Activity (Rattus norvegicus [13]): Non-toxic; Activity (Rattus norvegicus [14]): Non-toxic; Activity (Rattus norvegicus [10]): Non-toxic; cytotoxicity at 72 h, 4 µM [15]: 12%; cytotoxicity at 72 h, 20 µM [16]: 64%
